Active and inactive are the calls of the source. No cut-off for these calls is given here.

In assay [1] the target is T1, Alpha-mannosidase (Canavalia ensiformis) (UniProt C0HJB3).
T1 sequence (whole entry): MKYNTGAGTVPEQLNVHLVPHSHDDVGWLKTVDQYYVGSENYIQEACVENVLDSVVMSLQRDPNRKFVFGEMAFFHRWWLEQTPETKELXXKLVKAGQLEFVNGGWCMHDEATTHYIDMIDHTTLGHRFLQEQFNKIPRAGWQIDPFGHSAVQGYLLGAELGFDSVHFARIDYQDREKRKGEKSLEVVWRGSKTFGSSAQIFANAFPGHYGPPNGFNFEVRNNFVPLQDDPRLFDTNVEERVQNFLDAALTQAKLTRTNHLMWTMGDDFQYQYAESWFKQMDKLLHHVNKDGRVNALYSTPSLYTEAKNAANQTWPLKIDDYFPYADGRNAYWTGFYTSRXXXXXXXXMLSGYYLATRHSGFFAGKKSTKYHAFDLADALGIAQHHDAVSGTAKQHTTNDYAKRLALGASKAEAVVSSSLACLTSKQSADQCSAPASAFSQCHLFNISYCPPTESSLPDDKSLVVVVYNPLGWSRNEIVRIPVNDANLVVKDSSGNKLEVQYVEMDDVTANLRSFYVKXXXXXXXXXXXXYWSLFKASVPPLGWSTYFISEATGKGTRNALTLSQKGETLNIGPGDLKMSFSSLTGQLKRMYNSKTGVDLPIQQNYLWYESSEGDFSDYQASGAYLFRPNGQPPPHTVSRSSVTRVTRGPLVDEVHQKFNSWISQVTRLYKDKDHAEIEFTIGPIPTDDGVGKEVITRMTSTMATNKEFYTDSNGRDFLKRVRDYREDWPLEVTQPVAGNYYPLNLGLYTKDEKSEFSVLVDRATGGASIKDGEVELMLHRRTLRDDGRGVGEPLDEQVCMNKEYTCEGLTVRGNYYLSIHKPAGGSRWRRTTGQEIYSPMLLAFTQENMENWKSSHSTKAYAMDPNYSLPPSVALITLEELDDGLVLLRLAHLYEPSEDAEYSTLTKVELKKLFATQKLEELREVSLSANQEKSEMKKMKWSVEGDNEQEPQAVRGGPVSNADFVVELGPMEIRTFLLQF
As to the kind of experiment: Inhibition of jack bean alpha-mannosidase at 1 mM using p-nitrophenyl glycopyranoside preincubated for 5 mins followed by substrate addition measured after 20 mins by visible absorption spectroscopic method relative to control. Summed up:
(§1)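 Test compound at 1 mM in well. Mix: 0.01–0.5 units/mL enzyme plus 10 mM p-nitrophenyl glycopyranoside (aqueous solution), buffered to the enzyme's optimal pH. Enzyme and inhibitor preincubated 5 min at rt. Substrate then added and incubated 20 min at 37 °C. Stopped with sodium borate (pH 9.8). p-Nitrophenolate read at 405 nm. Duplicates averaged.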

The test system of assay [2] is Prunus dulcis. As to the kind of experiment: Inhibition of almond beta-glucosidase at 1 mM using p-nitrophenyl glycopyranoside preincubated for 5 mins followed by substrate addition measured after 20 mins by visible absorption spectroscopic method relative to control. The gist of the method: as §1
Assay [3] has as its target Alpha-galactosidase (Coffea arabica) (UniProt Q42656). The assay can be described thus: Inhibition of coffee beans alpha-galactosidase at 1 mM using p-nitrophenyl glycopyranoside preincubated for 5 mins followed by substrate addition measured after 20 mins by visible absorption spectroscopic method relative to control. The gist of the method:
as §1

Another assay relates to Aspergillus niger. The assay can be described thus: Inhibition of Aspergillus niger amyloglucosidase at 1 mM using p-nitrophenyl glycopyranoside preincubated for 5 mins followed by substrate addition measured after 20 mins by visible absorption spectroscopic method relative to control. Summed up: as §1
In a further assay the test system is Oryza sativa. As to the kind of experiment: Inhibition of rice alpha-glucosidase at 1 mM using p-nitrophenyl glycopyranoside preincubated for 5 mins followed by substrate addition measured after 20 mins by visible absorption spectroscopic method relative to control. The gist of the method: as §1
A further assay deals with Saccharomyces cerevisiae. As to the kind of experiment: Inhibition of yeast alpha glucosidase at 1 mM using p-nitrophenyl glycopyranoside preincubated for 5 mins followed by substrate addition measured after 20 mins by visible absorption spectroscopic method relative to control. The gist of the method:
as §1

The subject of another assay is Canavalia ensiformis. The assay can be described thus: Inhibition of jack bean beta-N-acetylglucosaminidase at 1 mM using p-nitrophenyl glycopyranoside preincubated for 5 mins followed by substrate addition measured after 20 mins by visible absorption spectroscopic method relative to control. Summed up:
as §1

The next assay has as its system Cornu aspersum. As to the kind of experiment: Inhibition of snail beta-mannosidase at 1 mM using p-nitrophenyl glycopyranoside preincubated for 5 mins followed by substrate addition measured after 20 mins by visible absorption spectroscopic method relative to control. Summed up: as §1
Assay [4] has as its target T2, Beta-galactosidase (Aspergillus oryzae) (UniProt B7VU80).
T2 sequence (whole entry): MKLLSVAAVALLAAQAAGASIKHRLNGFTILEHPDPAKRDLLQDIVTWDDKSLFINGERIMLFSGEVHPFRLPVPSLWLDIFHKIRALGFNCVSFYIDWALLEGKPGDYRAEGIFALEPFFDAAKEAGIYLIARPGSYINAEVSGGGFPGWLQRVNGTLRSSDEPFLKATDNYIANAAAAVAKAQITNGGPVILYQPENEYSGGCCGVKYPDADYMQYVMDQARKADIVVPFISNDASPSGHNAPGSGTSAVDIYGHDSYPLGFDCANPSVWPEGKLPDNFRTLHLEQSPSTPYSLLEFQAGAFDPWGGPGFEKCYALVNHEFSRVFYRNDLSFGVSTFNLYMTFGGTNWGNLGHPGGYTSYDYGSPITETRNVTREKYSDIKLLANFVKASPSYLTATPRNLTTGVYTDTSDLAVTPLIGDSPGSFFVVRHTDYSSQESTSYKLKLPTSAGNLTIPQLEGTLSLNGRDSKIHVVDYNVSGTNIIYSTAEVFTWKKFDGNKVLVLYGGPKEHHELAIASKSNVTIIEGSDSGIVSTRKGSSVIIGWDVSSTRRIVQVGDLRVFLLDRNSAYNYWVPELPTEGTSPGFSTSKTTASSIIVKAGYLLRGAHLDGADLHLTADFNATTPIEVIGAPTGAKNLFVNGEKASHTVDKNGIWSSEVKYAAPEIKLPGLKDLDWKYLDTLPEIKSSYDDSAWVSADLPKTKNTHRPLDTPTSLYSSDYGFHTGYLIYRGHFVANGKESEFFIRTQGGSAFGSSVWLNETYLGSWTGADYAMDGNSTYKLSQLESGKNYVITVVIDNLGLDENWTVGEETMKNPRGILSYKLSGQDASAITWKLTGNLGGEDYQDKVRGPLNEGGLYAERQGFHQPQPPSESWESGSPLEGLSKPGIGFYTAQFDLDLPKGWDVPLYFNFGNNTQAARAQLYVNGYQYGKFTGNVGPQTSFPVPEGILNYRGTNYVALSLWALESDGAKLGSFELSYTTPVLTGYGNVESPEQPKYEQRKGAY
As to the kind of experiment: Inhibition of Aspergillus oryzae beta-galactosidase at 1 mM using p-nitrophenyl glycopyranoside preincubated for 5 mins followed by substrate addition measured after 20 mins by visible absorption spectroscopic method relative to control. Summed up: as §1

Another assay is filed under the species Bos taurus. As to the kind of experiment: Inhibition of bovine kidney alpha-L-fucosidase at 1 mM using p-nitrophenyl glycopyranoside preincubated for 5 mins followed by substrate addition measured after 20 mins by visible absorption spectroscopic method relative to control. Summed up:
as §1

The target in assay [5] is Beta-galactosidase (Escherichia coli) (UniProt Q8VNN2). The assay can be described thus: Inhibition of Escherichia coli beta-galactosidase at 1 mM using p-nitrophenyl glycopyranoside preincubated for 5 mins followed by substrate addition measured after 20 mins by visible absorption spectroscopic method relative to control. Summed up:
as §1

For assay [6], the system named is Prunus dulcis. The assay can be described thus: Inhibition of almond beta-glucosidase at 10 uM using p-nitrophenyl glycopyranoside preincubated for 5 mins followed by substrate addition measured after 20 mins by visible absorption spectroscopic method relative to control. Summed up:
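Crude click-reaction products screened in situ. Azide (final 15 mM) was reacted with each alkyne using sodium ascorbate/CuSO4 in tBuOH–H2O for 24 h at rt, then diluted with water. Tested at 10 μM per well, assuming quantitative conversion, against almond β-glucosidase at pH 5, 37 °C. p-Nitrophenyl glycoside read-out at 405 nm.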

Beta-galactosidase (Escherichia coli), sequence (Q8VNN2 whole entry, looked up): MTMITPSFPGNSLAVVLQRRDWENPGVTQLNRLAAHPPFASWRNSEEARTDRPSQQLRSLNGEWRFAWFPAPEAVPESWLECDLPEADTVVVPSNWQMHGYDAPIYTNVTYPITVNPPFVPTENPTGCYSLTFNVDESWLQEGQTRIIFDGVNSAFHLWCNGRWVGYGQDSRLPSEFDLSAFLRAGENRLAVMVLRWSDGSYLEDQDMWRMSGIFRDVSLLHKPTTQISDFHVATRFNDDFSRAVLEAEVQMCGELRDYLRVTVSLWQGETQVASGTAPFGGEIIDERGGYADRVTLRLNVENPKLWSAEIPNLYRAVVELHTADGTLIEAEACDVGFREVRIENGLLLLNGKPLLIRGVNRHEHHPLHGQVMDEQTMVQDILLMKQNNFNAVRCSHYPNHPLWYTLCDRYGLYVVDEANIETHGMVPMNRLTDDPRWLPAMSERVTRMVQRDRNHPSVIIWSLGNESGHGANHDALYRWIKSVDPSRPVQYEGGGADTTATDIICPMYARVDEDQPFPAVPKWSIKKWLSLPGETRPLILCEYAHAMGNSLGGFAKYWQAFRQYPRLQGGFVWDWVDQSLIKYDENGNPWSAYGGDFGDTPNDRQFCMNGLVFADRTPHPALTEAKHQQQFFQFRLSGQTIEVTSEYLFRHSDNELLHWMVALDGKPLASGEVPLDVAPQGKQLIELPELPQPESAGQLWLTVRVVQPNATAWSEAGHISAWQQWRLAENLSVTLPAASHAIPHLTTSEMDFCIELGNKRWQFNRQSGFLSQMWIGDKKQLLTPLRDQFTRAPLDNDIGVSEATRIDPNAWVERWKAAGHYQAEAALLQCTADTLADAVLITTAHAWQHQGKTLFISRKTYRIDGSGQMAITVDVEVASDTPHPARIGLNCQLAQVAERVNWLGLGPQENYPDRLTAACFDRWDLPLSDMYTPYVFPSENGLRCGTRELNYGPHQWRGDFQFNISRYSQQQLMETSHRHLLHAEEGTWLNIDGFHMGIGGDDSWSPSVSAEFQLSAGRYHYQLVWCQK
Alpha-galactosidase (Coffea arabica), sequence (Q42656 16-378 limits assumed): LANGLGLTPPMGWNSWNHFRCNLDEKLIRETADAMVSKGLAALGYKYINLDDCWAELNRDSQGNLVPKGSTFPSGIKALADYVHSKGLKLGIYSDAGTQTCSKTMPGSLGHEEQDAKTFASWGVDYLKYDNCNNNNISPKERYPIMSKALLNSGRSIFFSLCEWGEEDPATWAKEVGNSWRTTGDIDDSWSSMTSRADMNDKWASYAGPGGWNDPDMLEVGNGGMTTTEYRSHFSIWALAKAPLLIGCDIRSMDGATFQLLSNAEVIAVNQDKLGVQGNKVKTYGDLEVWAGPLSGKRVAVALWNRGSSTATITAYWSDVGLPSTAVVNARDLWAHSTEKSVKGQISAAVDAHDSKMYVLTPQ

A word on the inhibition: it is how much of the control response was suppressed. Take `O[C@@H]1[C@H](O)CN[C@H]1CNC(=S)Nc1ccccc1`: the inhibition entry (in assay [1]; in the assay on Oryza sativa; in the assay with Saccharomyces cerevisiae; in the assay on Canavalia ensiformis; in [4]; in the assay listed under Bos taurus) was “inactive” each time. Moreover, the inhibition entry in assay [5] was “inactive”. The inhibition with Prunus dulcis [2] turned out to be 74%; in assay [3], 16%; in the assay on Aspergillus niger, 18%; in the assay on Cornu aspersum, 45%.

As to `O[C@@H]1[C@H](O)CN[C@H]1Cn1cc(CC2CCCCC2)nn1`, the inhibition result with Prunus dulcis [6] was “inactive”.

`OCc1ccc(-c2cn(C[C@@H]3NC[C@@H](O)[C@H]3O)nn2)cc1`: the inhibition entry with Prunus dulcis [6] is “inactive”.

For the compound `O[C@H]1[C@@H](O)CN[C@@H]1Cn1cc(-c2ccccc2)nn1`, the inhibition in [1] was found to be 60%; in the assay with Prunus dulcis [2] it was 49%. The inhibition result (in assay [3]; with Aspergillus niger; in the assay with Oryza sativa; in the assay with Saccharomyces cerevisiae; in the assay on Canavalia ensiformis; in the assay on Cornu aspersum) was “inactive” in each case. In addition, the inhibition entry (in assay [4]; in the assay filed under Bos taurus; in assay [5]) was “inactive” in each case.

Take `O[C@@H]1[C@H](O)CN[C@H]1c1cn(Cc2ccccc2)nn1`: the inhibition entry (in [1]; in the assay with Prunus dulcis [2]; in assay [3]; with Aspergillus niger; in the assay on Oryza sativa; in the assay on Saccharomyces cerevisiae) was “inactive” throughout. Also, the inhibition entry (in the assay on Canavalia ensiformis; with Cornu aspersum; in [4]; in [5]) was “inactive” in each case. In the assay listed under Bos taurus, this compound registered an inhibition of 71%.

Turning to `OCc1cn(C[C@@H]2NC[C@@H](O)[C@H]2O)nn1`, the inhibition result in the assay on Prunus dulcis [6] is “inactive”.

For `O[C@@H]1[C@H](O)CN[C@H]1Cn1cc(COc2ccccc2)nn1`, in the assay on Prunus dulcis [6], the inhibition result is “inactive”.

Regarding `OCCOCc1cn(C[C@@H]2NC[C@@H](O)[C@H]2O)nn1`, in the assay on Prunus dulcis [6], the inhibition result was “inactive”.

As to `Cc1oc(CO)cc1C(=O)NCc1cn(C[C@@H]2NC[C@@H](O)[C@H]2O)nn1`, in the assay on Prunus dulcis [6], the inhibition result was “inactive”.

`O[C@@H]1[C@H](O)CN[C@H]1Cn1cc(C2(O)CCCCC2)nn1`: the inhibition result with Prunus dulcis [6] is “inactive”.

With `CN(Cc1ccccc1)Cc1cn(C[C@@H]2NC[C@@H](O)[C@H]2O)nn1`, the inhibition result with Prunus dulcis [6] is “inactive”.

With `O=C(NCc1cn(C[C@@H]2NC[C@@H](O)[C@H]2O)nn1)c1ccccc1`, the inhibition entry in the assay with Prunus dulcis [6] is “inactive”.

As to `COC(=O)c1cn(C[C@@H]2NC[C@@H](O)[C@H]2O)nn1`, in the assay with Prunus dulcis [6], the inhibition result was “inactive”.

As to `O=C(O)CCCc1cn(C[C@@H]2NC[C@@H](O)[C@H]2O)nn1`, the inhibition result in the assay on Prunus dulcis [6] is “inactive”.

As for `O[C@@H]1[C@@H](c2cn(Cc3ccccc3)nn2)NC[C@@H]1O`, the inhibition was determined as 30% in assay [1] and 21% in the assay filed under Bos taurus. The inhibition result (in the assay with Prunus dulcis [2]; in assay [3]; in the assay with Aspergillus niger; in the assay with Oryza sativa; in the assay on Saccharomyces cerevisiae; in the assay with Canavalia ensiformis) was “inactive” in each case. Moreover, the inhibition result (in the assay on Cornu aspersum; in assay [4]; in [5]) was “inactive” in each case.

For `COc1ccc(-c2cn(C[C@@H]3NC[C@@H](O)[C@H]3O)nn2)cc1`, in the assay with Prunus dulcis [6], the inhibition result is “inactive”.

On to `O=C(NC[C@@H]1NC[C@@H](O)[C@H]1O)c1ccccc1`, for which the inhibition in assay [1] is 71%; in the assay with Prunus dulcis [2], 79%; with Canavalia ensiformis, 17%; in the assay listed under Bos taurus it was 15%. Moreover, the inhibition result (in assay [3]; with Aspergillus niger; in the assay on Oryza sativa; with Saccharomyces cerevisiae; with Cornu aspersum; in assay [4]) was “inactive” in each case. In addition, the inhibition entry in assay [5] was “inactive”.

For the compound `COc1ccc2cc(-c3cn(C[C@@H]4NC[C@@H](O)[C@H]4O)nn3)ccc2c1`, the inhibition result with Prunus dulcis [6] is “inactive”.

For `OCCCc1cn(C[C@@H]2NC[C@@H](O)[C@H]2O)nn1`, the inhibition entry in the assay on Prunus dulcis [6] is “inactive”.

On to `OCCOCCOCCOCCOCCOCCOCc1cn(C[C@@H]2NC[C@@H](O)[C@H]2O)nn1`, for which the inhibition entry in the assay on Prunus dulcis [6] is “inactive”.

On to `Cc1ccc(S(=O)(=O)OCCOCCOCCOCCOCCOCCOCc2cn(C[C@@H]3NC[C@@H](O)[C@H]3O)nn2)cc1`, for which the inhibition entry with Prunus dulcis [6] was “inactive”.

Regarding `NCc1cn(C[C@@H]2NC[C@@H](O)[C@H]2O)nn1`, the inhibition entry in the assay with Prunus dulcis [6] was “inactive”.

The values are drawn from ChEMBL document CHEMBL4190262, “Tuning of β-glucosidase and α-galactosidase inhibition by generation and in situ screening of a library of pyrrolidine-triazole hybrid molecules” (Eur J Med Chem, 2017).
